Only some compounds are listed: those with a hit (about 1.9% of all), similar ones and a draw of the others.
FAS TE block = FAS thioesterase (human) inhibition; recombinant FAS-TE, OMFH fluorogenic substrate, fluorescence endpoint; inhibition, % at 15 µM; P49327; actives 0.67% (n = 360,000); AID 602261;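 active = compounds whose normalised, plate-corrected inhibition of enzyme fluorescence in the single-dose primary screen is 50% or more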;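 also: 0% = DMSO with enzyme and 100% = substrate without enzyme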
ADAM17 inh = inhibitors of human ADAM17. P78536. recombinant ADAM17, EDANS/DABCYL FRET peptide cleavage. AID 720648. inhibition, % at 6.95 µM. actives 0.83% (n = 370,000);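 active = inhibition above the mean of compounds lying between control limits plus 3 SD, set per campaign, cut at about 8.5% in these data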;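 also: 0% = DMSO-only wells as the low control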
Target sequence (P78536 215-824 limits assumed): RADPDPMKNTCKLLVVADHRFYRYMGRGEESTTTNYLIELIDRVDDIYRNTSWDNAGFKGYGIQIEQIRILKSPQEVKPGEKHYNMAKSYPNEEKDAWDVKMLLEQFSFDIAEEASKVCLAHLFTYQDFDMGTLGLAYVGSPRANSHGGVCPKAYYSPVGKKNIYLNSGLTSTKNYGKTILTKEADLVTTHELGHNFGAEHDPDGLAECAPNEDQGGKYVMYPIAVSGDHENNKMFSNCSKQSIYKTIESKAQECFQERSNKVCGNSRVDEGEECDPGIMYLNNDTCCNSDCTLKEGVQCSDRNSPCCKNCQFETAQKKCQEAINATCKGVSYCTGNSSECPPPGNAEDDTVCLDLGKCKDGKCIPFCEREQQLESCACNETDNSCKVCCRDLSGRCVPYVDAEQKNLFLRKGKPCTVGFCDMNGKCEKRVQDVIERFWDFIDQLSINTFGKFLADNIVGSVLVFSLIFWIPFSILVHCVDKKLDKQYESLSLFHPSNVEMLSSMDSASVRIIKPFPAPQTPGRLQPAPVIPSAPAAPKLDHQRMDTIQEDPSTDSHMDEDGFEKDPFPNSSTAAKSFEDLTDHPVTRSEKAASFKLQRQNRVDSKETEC
ADAM10 inh = inhibits human ADAM10; O14672; inhibition, % at 7 µM; actives 0.62% (n = 370,000); recombinant ADAM10, EDANS/DABCYL FRET peptide cleavage, 3 h;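 active = inhibition above a per-campaign cutoff equal to the mean of compounds falling between control-based bounds plus 3 SD, cut at about 20% in these data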;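 also: 0% = DMSO wells while the 100% control is not disclosed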
SENP1 FRET inh = inhibitors of human SENP1 SUMO protease catalytic domain; Q9P0U3; recombinant SENP1 catalytic domain, CyPet-SUMO1-YPet FRET cleavage; inhibition, % at 10 µM; actives 0.21% (n = 360,000);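 active = inhibition at least 30% at 10 µM, raw YFP signal under a set limit, fluorescence ratio 0.5 to 1.5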;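 also: 0% = enzyme with DMSO and 100% = no enzyme wells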
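system = hSENP1 catalytic domain, recombinant | reagent = SFCypet-SUMO1-SFYpet substrate at 25 nM | doses = one dose per compound, 10 µM, 0.5% DMSO | incubation = enzyme reaction for 50 min at room temperature, dark | measured by = FRET, CFP and YFP emission | controls = no-enzyme low, enzyme-DMSO high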
Numbers without * were called inactive.

How did CN(CCOC(=O)c1cc2ccccc2o1)C1CN(Cc2cn(Cc3cccc(F)c3)nn2)S(=O)(=O)C1 (configuration not stated) do in these assays?
ADAM17 inh: -6; ADAM10 inh: -7

Results for O=C(c1ccccc1)N1CCC(Oc2cccnc2)CC1 ?
ADAM17 inh: -3; ADAM10 inh: -2

What do the screens show for `COC(=O)C1(C(=O)OC)NOC2C(=O)N(c3ccc(Cl)cc3Cl)C(=O)C21` (configuration not stated)?
FAS TE block: -11; ADAM17 inh: 11*; ADAM10 inh: 12; SENP1 FRET inh: 2

Results for CN[C@H]1C[C@H]2c3[nH]c4cccc(-c5ccc6c(c5)OCO6)c4c3CCN2C[C@H]1[C@H](C)O ?
ADAM17 inh: -15; ADAM10 inh: -49

How did CCC1CCc2sc(C(=O)Nc3cc(S(=O)(=O)N4CCOCC4)ccc3OC)cc2C1 (configuration not stated) do in these assays?
ADAM17 inh: 1; ADAM10 inh: 4

What do the screens show for `COc1ccc([N+](=O)[O-])cc1NC(=O)COC(=O)c1ccccc1C(=O)c1ccccc1`?
FAS TE block: 28; ADAM17 inh: -3; ADAM10 inh: -1; SENP1 FRET inh: 2

What do the screens show for `COC(=O)[C@]12C=CCN1[C@@H](c1ccc(OC)c(OC)c1)c1c(c3ccccc3n1S(=O)(=O)c1ccc(C)cc1)C2`?
ADAM17 inh: 3; ADAM10 inh: -2

How did COC(=O)[C@]12C[C@H](CC(=O)NCC34CC5CC(CC(C5)C3)C4)C(=O)N(Cc3ccco3)C1=C[C@H](C1CCCC1)O[C@@H]2C do in these assays?
ADAM17 inh: 6; ADAM10 inh: 18

How did COc1ccc(C)cc1Nc1n[n+](-c2ccccc2)c(-c2ccc(N(C)C)cc2)s1 do in these assays?
FAS TE block: -126; ADAM17 inh: -4; ADAM10 inh: -10; SENP1 FRET inh: 41*

How did Clc1cccc(CSc2nnc(-c3c[nH]c4ccccc34)o2)c1 do in these assays?
FAS TE block: 22; ADAM17 inh: 4; ADAM10 inh: 21*; SENP1 FRET inh: 2

What do the screens show for `CC(C)(C)N(Cc1cn(CC2CCCCC2)nn1)S(=O)(=O)c1ccccc1Br`?
ADAM17 inh: -1; ADAM10 inh: 0

How did CC(=O)C1(C(=O)NCc2ccccc2)CC(c2ccccc2C(F)(F)F)=NO1 (configuration not stated) do in these assays?
ADAM17 inh: -6; ADAM10 inh: 0

What do the screens show for `O=C(CCCN1C(=O)/C(=C\c2ccccc2)SC1=S)Nc1ccc(O)cc1`?
FAS TE block: 14; ADAM17 inh: 5; ADAM10 inh: 24*; SENP1 FRET inh: 1

Results for CC[C@@]12C(=O)N(c3cccc(Br)c3)C(=O)N1[C@H](c1ccc(Br)cc1)[C@@H]1C(=O)N(C(C)(C)C)C(=O)[C@@H]12 ?
FAS TE block: 58*; ADAM17 inh: 5; ADAM10 inh: 16; SENP1 FRET inh: 2

How did C[C@H](NC(=O)c1[nH]cnc1C(=O)Nc1ccc(CNC(=O)OC(C)(C)C)cc1)C(=O)OC(C)(C)C do in these assays?
FAS TE block: 16; ADAM17 inh: 11*; ADAM10 inh: 22*; SENP1 FRET inh: 0

Results for Cc1ccc(S(=O)(=O)n2ccc(-c3c(-c4ccc(F)cc4)noc3C)n2)cc1 ?
ADAM17 inh: 6; ADAM10 inh: 12

Results for O=c1oc(Cl)c(Cl)c2ccccc12 ?
FAS TE block: 92*; ADAM17 inh: 0; ADAM10 inh: 10; SENP1 FRET inh: -8

Results for Cc1cc(SCC(=O)NCC2CCCO2)nc2ccccc12 (configuration not stated) ?
FAS TE block: -85; ADAM17 inh: 0; ADAM10 inh: -5; SENP1 FRET inh: 57*

How did Cc1cccc(COCC(Cc2ccccc2)N2CCN(C(=O)c3ccc(Cl)c(Cl)c3)CCC2=O)c1 (configuration not stated) do in these assays?
FAS TE block: 29; ADAM17 inh: 6; ADAM10 inh: 28*; SENP1 FRET inh: 0

What do the screens show for `CCCCc1ccc(CC2S/C(=C(\C#N)C(=O)N3CCOCC3)N(c3ccccc3)C2=O)cc1` (configuration not stated)?
FAS TE block: 16; ADAM17 inh: -1; ADAM10 inh: 13; SENP1 FRET inh: 34*

What do the screens show for `Cc1ccc(S(=O)(=O)c2nnn3c2nc(NC2CCN(Cc4ccccc4)CC2)c2ccccc23)cc1C`?
FAS TE block: 86*; SENP1 FRET inh: -7

Results for O=[N+]([O-])c1cccc(-c2nnc(C34CC5CC(CC(C5)C3)C4)o2)c1 ?
FAS TE block: 33; ADAM17 inh: -1; ADAM10 inh: -6; SENP1 FRET inh: 2

Results for Cc1cc(C)c2sc(NNC(=O)c3ccc(S(=O)(=O)N4CCc5ccccc5C4)cc3)nc2c1 ?
FAS TE block: 14; ADAM17 inh: 11*; ADAM10 inh: 11; SENP1 FRET inh: 9

Results for Cc1ccc(C2CCC3(CCC(=O)N3CCO)CC2)cc1 (configuration not stated) ?
ADAM17 inh: -2; ADAM10 inh: 1

Results for Cc1cccc(Cn2nc(C(C)(C)C)cc2C(=O)Nc2ccc(F)cc2)c1 ?
FAS TE block: 47; ADAM17 inh: 9.0*; ADAM10 inh: 25*; SENP1 FRET inh: 3

How did C[C@@H]1ON(C)[C@H]2C[C@H]3c4cc(N5CCN(C)CC5)ccc4CCN3C[C@@H]12 do in these assays?
ADAM17 inh: -1; ADAM10 inh: -1

Results for OCc1ccccc1CNCc1ccccc1 ?
FAS TE block: -6; ADAM17 inh: 0; ADAM10 inh: 0; SENP1 FRET inh: 1

What do the screens show for `Cc1ccc(NC(=S)NNc2ccc([N+](=O)[O-])cc2S(=O)(=O)Nc2ccccc2C(=O)O)cc1C`?
FAS TE block: 62*; ADAM17 inh: 4; ADAM10 inh: 11; SENP1 FRET inh: -2

Results for Cc1cc2c(=Cc3ccc(N(C)C)cc3)c3ccccc3n2[n+]1C ?
FAS TE block: -1; ADAM17 inh: -3; ADAM10 inh: -6; SENP1 FRET inh: 41*

How did COc1cc(Br)cc(/C=C/c2ccc3cccc(O)c3n2)c1O do in these assays?
FAS TE block: 13; ADAM17 inh: -4; ADAM10 inh: 6; SENP1 FRET inh: 67*

Results for Cc1c2cc(O)c(=O)cc-2oc2cc(O)c(O)cc12 ?
FAS TE block: -177; ADAM17 inh: -55; ADAM10 inh: -182; SENP1 FRET inh: -14

What do the screens show for `COCCN=c1scc(-c2cccs2)n1/N=C/c1ccc(O)c(O)c1O`?
FAS TE block: 10; ADAM17 inh: 14*; ADAM10 inh: 24*; SENP1 FRET inh: 7

How did c1cc(-c2nnc3n2N=C(c2ccc4c(c2)OCO4)CS3)ccn1 do in these assays?
ADAM17 inh: -2; ADAM10 inh: -13

Results for Cc1ccc(S(=O)(=O)N2CCN(C(=O)c3cc4c(C)nn(-c5ccccc5C)c4s3)CC2)cc1 ?
FAS TE block: -1; ADAM17 inh: 9.0*; ADAM10 inh: 22*; SENP1 FRET inh: 0

Results for COC[C@@H]1CCCN1c1ccc2c(c1)O[C@@H]1CCN(C1)S2(=O)=O ?
ADAM17 inh: -4; ADAM10 inh: -6

How did Cc1ccc(N=C2NC(=O)/C(=C/c3cccnc3)S2)c(C)c1 do in these assays?
FAS TE block: -2; ADAM17 inh: 2; ADAM10 inh: 6; SENP1 FRET inh: 0

Assay outcomes: PubChem BioAssay, several laboratories
